According to ChEMBL document CHEMBL3351549, “Discovery of a Potent and Selective BCL-XL Inhibitor with in Vivo Activity” (ACS Med Chem Lett, 2014):
The source made the active and inactive calls. No cut-off for these calls is given here.

Key:
[1] = Cytotoxicity against BCL-XL-dependent human NCI-H146 cells in presence of 10% human serum
[2] = target: T1, Bcl-2-like protein 1 (Homo sapiens, UniProt Q07817); test: Inhibition of BCL-XL (unknown origin) incubated for 1 hr in presence of 1% human serum by TR-FRET assay
T1 sequence (Q07817 whole entry): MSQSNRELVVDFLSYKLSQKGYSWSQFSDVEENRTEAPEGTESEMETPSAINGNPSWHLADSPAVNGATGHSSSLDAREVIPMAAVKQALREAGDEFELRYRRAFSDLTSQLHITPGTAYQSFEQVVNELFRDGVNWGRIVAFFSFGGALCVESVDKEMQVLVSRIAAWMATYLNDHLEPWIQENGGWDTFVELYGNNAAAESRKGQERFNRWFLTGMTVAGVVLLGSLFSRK

[3] = target: T1, Bcl-2-like protein 1; test: Inhibition of BCL-XL (unknown origin) incubated for 1 hr by TR-FRET assay
[4] = Cytotoxicity against BCL-XL-dependent human NCI-H146 cells in presence of 10% human serum incubated for 48 hrs by Cell titerGlo reagent based assay; type: functional; conditions: NCI-H146, 48 h
[5] = target: T2, Bcl-2-like protein 2 (Homo sapiens, UniProt Q92843); test: Binding affinity to BCL-W (unknown origin)
T2 sequence (Q92843 whole entry): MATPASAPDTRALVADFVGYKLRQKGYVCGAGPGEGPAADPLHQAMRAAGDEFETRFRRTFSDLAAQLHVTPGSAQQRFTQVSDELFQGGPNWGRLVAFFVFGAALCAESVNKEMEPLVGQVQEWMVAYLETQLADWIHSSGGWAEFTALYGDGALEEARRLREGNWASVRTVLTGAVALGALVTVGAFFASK

[6] = test system: Mus musculus; test: Reduction in platelets count in SCID-Beige mouse at 5 mg/kg, ip after 72 hrs; type: functional, organism-based; parameters: dose 5 mg/kg
Method in brief: (§1)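 Nontumor-bearing female SCID-Beige mice received a single IP dose of 5 mg/kg in the 5% DMSO/10% EtOH/20% Cremophor ELP/65% DSW vehicle. Blood was taken by retro-orbital bleed at regular intervals after dosing and platelets were counted.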

[7] = Antitumor activity against BCL-XL-dependent human NCI-H146 cells xenografted in SCID-Beige mouse assessed as tumor growth inhibition at 5 mg/kg, ip for 14 days; type: functional; conditions: route intraperitoneal
Method in brief: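 Female SCID-Beige mice carried subcutaneous NCI-H146 xenografts and were dosed at 5 mg/kg IP QD ×14, or with an equal volume of vehicle (5% DMSO/10% EtOH/20% Cremophor ELP/65% DSW). There were 5 mice per time point. Tumor volume was calculated as W²·L·0.5 from perpendicular diameters and tracked over time. Treated and untreated groups were compared by Student's t test (p < 0.05).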

[8] = AUC in SCID-Beige mouse at 5 mg/kg, ip; type: ADME, organism-based; parameters: dose 5 mg/kg, route intraperitoneal; conditions: plasma
Method in brief: (§2)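 Nontumor-bearing SCID-Beige mice got a single IP dose of 5 mg/kg. Vehicle was 5% DMSO, 10% EtOH, 20% Cremophor ELP and 65% DSW. Pharmacokinetic parameters were taken from plasma exposure after the single dose.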

[9] = test system: Mus musculus; test: Reduction in platelets count in SCID-Beige mouse at 5 mg/kg, ip after 6 hrs; type: functional, organism-based; parameters: dose 5 mg/kg; method in brief: as §1
[10] = target: Induced myeloid leukemia cell differentiation protein Mcl-1 (Homo sapiens, UniProt Q07820); test: Binding affinity to MCL1 (unknown origin)
Sequence of Induced myeloid leukemia cell differentiation protein Mcl-1 (Q07820 whole entry): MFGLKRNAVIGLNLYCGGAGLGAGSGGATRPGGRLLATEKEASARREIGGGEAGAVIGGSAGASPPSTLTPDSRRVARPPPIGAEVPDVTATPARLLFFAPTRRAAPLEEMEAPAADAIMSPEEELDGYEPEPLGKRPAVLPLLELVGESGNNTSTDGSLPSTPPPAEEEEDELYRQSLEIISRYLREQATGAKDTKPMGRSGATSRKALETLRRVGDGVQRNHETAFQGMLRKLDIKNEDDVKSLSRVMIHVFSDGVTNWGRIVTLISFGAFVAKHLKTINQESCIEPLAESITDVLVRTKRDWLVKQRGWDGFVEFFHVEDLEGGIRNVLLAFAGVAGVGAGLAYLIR

[11] = Tmax in SCID-Beige mouse at 5 mg/kg, ip; type: ADME, organism-based; parameters: dose 5 mg/kg, route intraperitoneal; conditions: in vivo; method in brief: as §2
[12] = Cmax in SCID-Beige mouse at 5 mg/kg, ip; type: ADME, organism-based; parameters: dose 5 mg/kg, route intraperitoneal; conditions: in vivo; method in brief: as §2
[13] = Drug concentration in SCID-Beige mouse at 5 mg/kg, ip after 12 hrs; type: ADME, organism-based; parameters: dose 5 mg/kg, route intraperitoneal; conditions: in vivo, read-out: Drug uptake; method in brief: as §2
[14] = target: Apoptosis regulator Bcl-2 (Homo sapiens, UniProt P10415); test: Inhibition of BCL-2 (unknown origin) incubated for 1 hr by TR-FRET assay
Sequence of Apoptosis regulator Bcl-2 (P10415 whole entry): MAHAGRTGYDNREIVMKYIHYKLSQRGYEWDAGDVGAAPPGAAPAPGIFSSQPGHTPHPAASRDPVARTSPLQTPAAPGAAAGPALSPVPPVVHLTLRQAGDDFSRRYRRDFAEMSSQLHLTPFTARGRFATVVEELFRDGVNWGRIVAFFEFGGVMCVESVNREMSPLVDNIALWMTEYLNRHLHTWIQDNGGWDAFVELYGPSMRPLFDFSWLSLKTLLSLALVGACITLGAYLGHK

[15] = target: T1, Bcl-2-like protein 1; test: Binding affinity to BCL-XL (unknown origin)

| SMILES | Ki [2] | Ki [3] | Ki [14] | EC50 [4] | other results |
| --- | --- | --- | --- | --- | --- |
| NCc1ccc(OCCCc2sc(-c3ccc4c(c3)/C(=N/Nc3nc5ccccc5s3)CCC4)nc2C(=O)O)cc1 |  |  |  |  | EC50 [1]: 0.55 µM |
| CN(C)CC#Cc1ccc(OCCCc2sc(N3CCc4cccc(C(=O)Nc5nc6ccccc6s5)c4C3)nc2C(=O)O)cc1 | 0.28 nM | 0.02 nM |  | 0.6 µM |  |
| CN(C)CC#Cc1ccc(OCCCc2sc(N3CCc4cccc(C(=O)Nc5nc6ccccc6s5)c4C3)nc2C(=O)O)c(F)c1 [A-1155463] | 0.1 nM | < 0.01 nM | 0.08 µM | 0.065 µM | Ki [5]: 0.019 µM; inhibition [6]: inactive; Imax [7]: 44%; AUC [8]: 9.19 µM·h; inhibition [9]: Active; Ki [10]: > 0.44 µM; Tmax [11]: 2 h; Cmax [12]: 1.8 µM; concentration at 12 h [13]: 0.18 µM |
| CN1CCN(CCCNc2ncnc3c2cnn3-c2ccc(OCCCc3sc(N4CCc5cccc(C(=O)Nc6nc7ccccc7s6)c5C4)nc3C(=O)O)cc2)CC1 | 0.03 nM | < 0.01 nM |  |  |  |
| CN(C)CC#Cc1ccc(OCCCc2sc(N3CCc4cccc(C(=O)Nc5nc6ccccc6s5)c4C3)nc2C(=O)O)c(Cl)c1 | 0.41 nM |  | 0.28 µM | 0.18 µM |  |
| CN(C)CC#Cc1cc(F)c(OCCCc2sc(N3CCc4cccc(C(=O)Nc5nc6ccccc6s5)c4C3)nc2C(=O)O)cc1F | 0.33 nM | 0.03 nM | 0.09 µM | 0.126 µM |  |
| CN(C)CC#Cc1ccc(OCCCc2sc(N3CCc4cccc(C(=O)Nc5nc6ccccc6s5)c4C3)nc2C(=O)O)cc1F | 1.12 nM | 0.01 nM | 0.088 µM | 0.051 µM |  |
| c1ccc(-n2ncc3cncnc32)cc1 |  |  |  |  | Kd [15]: 4000 µM |

More lines, main results first:

| Ki [2] | Ki [3] | Ki [14] | SMILES | EC50 [4] | other results |
| --- | --- | --- | --- | --- | --- |
| 0.38 nM | 0.042 nM | 0.17 µM | O=C(Nc1nc2ccccc2s1)c1cccc2c1CN(c1nc(C(=O)O)c(CCCOc3ccc(-n4ncc5cncnc54)cc3)s1)CC2 |  |  |
| 320 nM | 12.4 nM | 0.09 µM | O=C(Nc1nc2ccccc2s1)c1cccc2c1CN(c1nc(C(=O)O)c(CCOc3ccc(-n4ncc5cncnc54)cc3)s1)CC2 [A-1107969] |  |  |
| 0.99 nM | < 0.01 nM | 0.15 µM | O=C(Nc1nc2ccccc2s1)c1cccc2c1CN(c1nc(C(=O)O)c(CCCOc3ccc(-n4cccn4)cc3)s1)CC2 |  |  |
|  | < 0.01 nM | 0.24 µM | CN(C)CCCNc1ncnc2c1cnn2-c1ccc(OCCCc2sc(N3CCc4cccc(C(=O)Nc5nc6ccccc6s5)c4C3)nc2C(=O)O)cc1 |  |  |
| 55.4 nM |  |  | O=C(Nc1nc2ccccc2s1)c1cccc2c1CN(c1nc(C(=O)O)c(CCCCOc3ccc(-n4ncc5cncnc54)cc3)s1)CC2 |  |  |
| 41.1 nM | 2.22 nM | 0.1 µM | O=C(Nc1nc2ccccc2s1)c1cccc2c1CN(c1nc(C(=O)O)c(CCOc3cccc(-n4ncc5cncnc54)c3)s1)CC2 |  |  |
| 10.4 nM | 0.34 nM | 0.22 µM | O=C(Nc1nc2ccccc2s1)c1cccc2c1CN(c1nc(C(=O)O)c(CCCOc3cccc(-n4ncc5cncnc54)c3)s1)CC2 |  |  |
